IC50, Activity and inhibition data for 25 molecules are collected here from ChEMBL document CHEMBL4145630, “Development of Highly Potent and Selective Steroidal Inhibitors and Degraders of CDK8” (ACS Med Chem Lett, 2018).

Each structure is given as a SMILES string. Active and inactive are the calls of the source. No cut-off for these calls is given here.

The target in assay [1] is T1, Cyclin-dependent kinase 8 (Homo sapiens, UniProt P49336). The assay can be described thus: Inhibition of CDK8 (unknown origin).
The target of assay [2] is T2, Protein cereblon/Cyclin-dependent kinase 8 (Homo sapiens) (UniProt P49336+Q96SW2). Kind of assay: Induction of CRBN-mediated CDK8 degradation in human Jurkat cells at 0.1 to 10 uM measured after 24 hrs by immunoblot analysis. In kind it is cell-based. Summed up:
(§1)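 Jurkat cells incubated with increasing concentrations (up to 20 μM in the widest series) for 24 h; lysate CDK8 levels read by immunoblot.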

Assay [3] concerns the target T2, Protein cereblon/Cyclin-dependent kinase 8 (Homo sapiens). The assay can be described thus: Induction of CRBN-mediated CDK8 degradation in human Jurkat cells up to 10 uM measured after 24 hrs by immunoblot analysis. Type of assay: cell-based. Summed up:
as §1

Assay [4] has as its target T1, Cyclin-dependent kinase 8. Kind of assay: Inhibition of CDK8 in human HepG2 cells assessed as reduction in IFNgamma-induced STAT1 phosphorylation at S727 measured after 18 hrs by Western blot analysis. In kind it is cell-based. In general terms: In western blotting, separated proteins are transferred to a membrane and probed.

T1 sequence (P49336 whole entry): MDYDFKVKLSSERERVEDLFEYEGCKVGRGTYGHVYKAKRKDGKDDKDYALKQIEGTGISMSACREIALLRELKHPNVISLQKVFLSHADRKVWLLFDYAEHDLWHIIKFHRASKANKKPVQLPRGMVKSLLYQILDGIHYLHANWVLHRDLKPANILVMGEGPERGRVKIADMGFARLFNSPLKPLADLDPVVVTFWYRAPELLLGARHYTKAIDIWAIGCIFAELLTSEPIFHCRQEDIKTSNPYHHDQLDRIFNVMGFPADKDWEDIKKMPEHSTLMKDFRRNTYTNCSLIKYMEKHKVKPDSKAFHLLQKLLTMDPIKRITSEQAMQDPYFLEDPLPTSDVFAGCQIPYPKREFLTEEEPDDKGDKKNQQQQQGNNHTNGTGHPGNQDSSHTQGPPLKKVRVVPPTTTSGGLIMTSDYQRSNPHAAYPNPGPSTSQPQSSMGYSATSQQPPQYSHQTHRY
T2 sequence (P49336 whole entry, looked up): as the sequence (P49336 whole entry) above
T2 sequence (Q96SW2 whole entry, looked up): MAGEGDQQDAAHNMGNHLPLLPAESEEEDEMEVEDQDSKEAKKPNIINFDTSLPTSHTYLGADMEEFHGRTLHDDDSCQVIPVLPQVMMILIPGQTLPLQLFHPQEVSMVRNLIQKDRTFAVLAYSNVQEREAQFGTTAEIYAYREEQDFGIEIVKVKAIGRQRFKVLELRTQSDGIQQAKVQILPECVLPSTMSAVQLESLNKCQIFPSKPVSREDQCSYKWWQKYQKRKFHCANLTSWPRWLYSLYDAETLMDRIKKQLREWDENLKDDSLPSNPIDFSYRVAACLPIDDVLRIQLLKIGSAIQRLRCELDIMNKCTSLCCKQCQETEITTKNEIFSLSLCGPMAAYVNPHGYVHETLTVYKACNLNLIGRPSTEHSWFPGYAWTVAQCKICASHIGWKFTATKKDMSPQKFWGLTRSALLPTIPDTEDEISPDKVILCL

With `CN[C@H]1CC[C@@]2(C)[C@@H](CC[C@@H]3[C@@H]2CC[C@]2(C)[C@@H](c4ccc5ccncc5c4)CC[C@@H]32)C1`, in assay [1], the IC50 (as a rule, the point on the concentration scale where inhibition reaches its midpoint) stood at 1320 nM.

`CN(C(=O)CCOCCOCCNc1cccc2c1C(=O)N(C1CCC(=O)NC1=O)C2=O)[C@H]1CC[C@@]2(C)[C@@H](CC[C@@H]3[C@@H]2CC[C@]2(C)[C@@H](c4ccc5ccncc5c4)CC[C@@H]32)C1` (some centres not stated) yielded an IC50 in assay [1] of 192 nM. The outcome in assay [2] was inactive.

`CN(C)[C@@H]1CC[C@@]2(C)[C@@H](CC[C@@H]3[C@@H]2CC[C@]2(C)[C@@H](c4ccc5ccncc5c4)CC[C@@H]32)C1` displayed an IC50 in assay [1] of 64 nM.

For the molecule `CN(C)[C@H]1CC[C@@]2(C)[C@@H](CC[C@@H]3[C@@H]2CC[C@]2(C)[C@@H](c4ccc5ccncc5c4)CC[C@@H]32)C1`, in assay [1], the IC50 amounted to 24 nM.

In assay [1], `C[C@]12CC[C@H](O)C[C@@H]1CC[C@@H]1[C@@H]2CC[C@]2(C)C(c3ccc4ccncc4c3)=CC[C@@H]12` gave an IC50 of 1010 nM.

Take `C[C@]12CC[C@H]3[C@@H](CC=C4C[C@@H](O)CC[C@@]43C)[C@@H]1CC[C@@H]2c1ccc2cnncc2c1`: in assay [1], the IC50 was more than 10000 nM.

Molecule `C[C@]12CC[C@H](O)CC1=CC[C@@H]1[C@@H]2CC[C@]2(C)C(c3ccc4nc(N)ncc4c3)=CC[C@@H]12` gave an IC50 in assay [1] of 2300 nM.

`C[C@]12CC[C@H]3[C@@H](CC=C4C[C@@H](O)CC[C@@]43C)[C@@H]1CC[C@@H]2c1ccc2[nH]ncc2c1`: in assay [1], the IC50 is more than 10000 nM.

In the case of `C[C@]12CC[C@H](O)CC1=CC[C@@H]1[C@@H]2CC[C@]2(C)C(c3ccc4[nH]ncc4c3)=CC[C@@H]12`, the IC50 in assay [1] is more than 10000 nM.

`C[C@]12CC[C@H](O)CC1=CC[C@@H]1[C@@H]2CC[C@]2(C)C(c3ccc4cn[nH]c4c3)=CC[C@@H]12`: the IC50 in assay [1] is more than 10000 nM.

For `C[C@]12CC[C@H]3[C@@H](CC=C4C[C@@H](O)CC[C@@]43C)[C@@H]1CC[C@@H]2c1ccc2ccncc2c1`, in assay [1], the midpoint of inhibition, the IC50, lay at 48 nM.

With `C[C@]12CC[C@H](O)C[C@@H]1CC[C@@H]1[C@@H]2CC[C@]2(C)[C@@H](c3ccc4ccncc4c3)CC[C@@H]12`, in assay [1], half-maximal inhibition (IC50) required 208 nM.

`C[C@]12CC[C@H]3[C@@H](CC=C4C[C@@H](O)CC[C@@]43C)[C@@H]1CC[C@@H]2c1ccc2nc(N)ncc2c1` had an IC50 in assay [1] of 108 nM.

In assay [1], `CN1C(=O)CCC(N2C(=O)c3cccc(NCCOCCOCCOCCOCCC(=O)N(C)[C@H]4CC[C@@]5(C)[C@@H](CC[C@@H]6[C@@H]5CC[C@]5(C)[C@@H](c7ccc8ccncc8c7)CC[C@@H]65)C4)c3C2=O)C1=O` (some centres not stated) had a 50% inhibitory concentration (IC50) of 443 nM. Further, in assay [3], the outcome was inactive.

In assay [1], `C[C@]12CC[C@H](n3ccnn3)C[C@@H]1CC[C@@H]1[C@@H]2CC[C@]2(C)[C@@H](c3ccc4ccncc4c3)CC[C@@H]12` registered an IC50 of 24 nM.

`C[C@]12CC[C@H](O)CC1=CC[C@@H]1[C@@H]2CC[C@]2(C)C(c3ccc4cnncc4c3)=CC[C@@H]12` gave an IC50 in assay [1] of more than 10000 nM.

`CN(C)[C@H]1C[C@@]23CC[C@@]4(O2)C(=CC[C@]2(C)C(c5ccc6ccncc6c5)=CCC24)C=C3[C@@H](O)[C@@H]1O` (some centres not stated): the inhibition entry in assay [4] was “Dose-dependent effect”.

`C[C@]12CC[C@H](N3CCOCC3)C[C@@H]1CC[C@@H]1[C@@H]2CC[C@]2(C)[C@@H](c3ccc4ccncc4c3)CC[C@@H]12`: in assay [1], the IC50 was 120 nM.

Regarding `C[C@]12CC[C@H](O)CC1=CC[C@@H]1[C@@H]2CC[C@]2(C)C(c3ccc4ccncc4c3)=CC[C@@H]12`, it took 164 nM to reach half-maximal inhibition in assay [1] (IC50).

`C[C@]12CC[C@H](O)CC1=CC[C@@H]1[C@@H]2CC[C@]2(C)C(c3ccc4c(N)n[nH]c4c3)=CC[C@@H]12` came in with an IC50 in assay [1] of 1520 nM.

`C[C@]12CC[C@H]3[C@@H](CC=C4C[C@@H](O)CC[C@@]43C)[C@@H]1CC[C@@H]2c1ccc2c(N)n[nH]c2c1` had an IC50 in assay [1] of 682 nM.

The molecule `CC(=O)N(C)[C@H]1CC[C@@]2(C)[C@@H](CC[C@@H]3[C@@H]2CC[C@]2(C)[C@@H](c4ccc5ccncc5c4)CC[C@@H]32)C1` yielded a half-maximal inhibitory concentration (IC50) in assay [1] of 34 nM.

`C[C@]12CC[C@H]3[C@@H](CC=C4C[C@@H](O)CC[C@@]43C)[C@@H]1CC[C@@H]2c1ccc2cn[nH]c2c1` returned an IC50 in assay [1] of more than 10000 nM.

With `C[C@]12CC[C@H]3[C@@H](CC=C4C[C@@H](O)CC[C@@]43C)[C@@H]1CC[C@@H]2c1ccc2cnccc2c1`, in assay [1], half-maximal inhibition (IC50) required 6000 nM.

`C[C@]12CC[C@H](O)CC1=CC[C@@H]1[C@@H]2CC[C@]2(C)C(c3ccc4cnccc4c3)=CC[C@@H]12`: in assay [1], half-maximal inhibition (IC50) required 8240 nM.
